A short description of data set [1]: Stability in porcine vitreous assessed as increase in life time measured at 10 uM after 10 days by UPLC-MS/MS analysis. It counts as ADME, tissue-based, Sus scrofa, Vitreous humor. The conditions noted are these: pig, 240 h, time 10 day. In outline:
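Peptide at 10 µM incubated at 37°C in porcine vitreous containing 1% penicillin/streptomycin, one separate tube per time point. Remaining parent peptide quantified by UPLC-MS/MS at each time point.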

Data set [2] can be described thus: Binding affinity to VEGF (unknown origin) by microscale thermophoresis assay. Also noted: species or system Homo sapiens. In outline:
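Microscale thermophoresis with fluorescently labeled VEGF-RED (initial concentration 12 nM), read on a Monolith NT.115 Pico. Peptide and VEGF were measured immediately after mixing, with no incubation. KD derived from the thermophoresis signal.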
(In general: In MST a laser heats a spot of the sample, and binding alters the fluorescence response.)

Data set [3] is described as follows: Inhibition of VEGF-mediated in human HUVEC cell proliferation incubated for 48 hrs by MTT assay. In outline: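 HUVECs seeded at 25,000/well in medium with 0.5 ng/mL VEGF165 for 48 h, then starved 24 h without VEGF or FBS. Peptide (4, 20, 100, 500 µM) premixed with 50 ng/mL VEGF165 for 2 h at 37°C, then added to cells for 48 h. MTT read-out as percent of no-peptide control OD, fitted to IC50; mean ± SD, n = 3.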
Background: Tetrazolium assays rely on reduction of a dye to a coloured formazan, in cell work by metabolically active cells.

Data set [4] is described as follows: Binding affinity to VEGF (unknown origin) incubated for 30 mins by microscale thermophoresis assay. Also noted: species or system Homo sapiens. An outline of the steps: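 Fluorescently labeled VEGF-RED (initial concentration 12 nM) mixed with peptide and incubated 30 min to reach complex equilibrium before microscale thermophoresis on a Monolith NT.115 Pico. KD obtained from the thermophoresis signal.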

A further data set relates to ARPE-19. As to the kind of experiment: Cytotoxicity against human ARPE-19 cells assessed as cell viability up to 20 uM measured after 5 hrs by MTT assay. Format: cell-based. The conditions noted are these: arpe-19, 5 h. An outline of the steps:
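ARPE-19 cells seeded at 20,000/well and grown overnight, then washed. Exposed 5 h at 37°C, 7% CO2 to peptide at 0.01–100 µM in complete medium. Medium replaced, cells grown a further 24 h. MTT 4 h at 37°C, formazan dissolved in 10% SDS/0.01 M HCl overnight, A570 read. Viability relative to untreated cells; poly-L-lysine-treated cells as control.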

Each structure is given as a SMILES string. Positions of bridges follow the written chain, without caps; N, C: chain ends. Non-standard residues stand in square brackets, D forms with d. Residues, ends and D or L forms follow the SMILES beside them. Nle = CCCC[C@H](N)C(=O)O; Aib = CC(C)(N)C(=O)O

We go through 7 molecules from ChEMBL document CHEMBL5029151, “Conformationally Constrained Peptides with High Affinity to the Vascular Endothelial Growth Factor” (J Med Chem, 2021).

As for `CCCC[C@@H]1NC(=O)[C@H](C(C)C)NC(=O)C(C)(C)NC(=O)[C@H]([C@@H](C)CC)NC(=O)[C@H](CC(=O)O)NC(=O)[C@@H](NC(=O)[C@H](CC(N)=O)NC(=O)[C@@H]2CCCN2C(=O)[C@H](CCC(=O)O)NC(=O)[C@@H](N)C(C)C)CSSC[C@@H](C(=O)N[C@@H](Cc2ccccc2)C(=O)N[C@@H](CCC(=O)O)C(=O)N[C@@H](CCCNC(=N)N)C(=O)N[C@@H](CC(C)C)C(=O)O)NC(=O)[C@H](CCC(=O)O)NC(=O)[C@H](Cc2c[nH]c3ccccc23)NC(=O)[C@H](CCC(=O)O)NC(=O)[C@H](Cc2c[nH]c3ccccc23)NC1=O`, in data set [1], the Stability entry was “Stable”. Further, binding in data set [2] was characterised by a dissociation constant (Kd) of 11.8 µM. The IC50 in data set [3] worked out at 50 µM.
As for `CCCC[C@@H]1NC(=O)[C@H](C(C)C)NC(=O)[C@H](Cc2c[nH]cn2)NC(=O)[C@H]([C@@H](C)CC)NC(=O)[C@H](CC(=O)O)NC(=O)[C@@H](NC(=O)[C@H](CC(N)=O)NC(=O)[C@@H]2CCCN2C(=O)[C@H](CCC(=O)O)NC(=O)[C@@H](N)C(C)C)CSSC[C@@H](C(=O)N[C@@H](Cc2ccccc2)C(=O)N[C@@H](CCC(=O)O)C(=O)N[C@@H](CCCNC(=N)N)C(=O)N[C@@H](CC(C)C)C(=O)O)NC(=O)[C@H](CCC(=O)O)NC(=O)[C@H](Cc2c[nH]c3ccccc23)NC(=O)[C@H](CCC(=O)O)NC(=O)[C@H](Cc2c[nH]c3ccccc23)NC1=O`, the results for the dissociation constant Kd in data set [2] and in data set [4] were 3.87 µM and 0.3 µM, respectively. Further, the IC50 in data set [3] was determined as 20 µM. Moreover, in the data set on ARPE-19, the Activity entry is “Non-Toxic”.
The molecule `CCCC[C@@H]1NC(=O)[C@H](C(C)C)NC(=O)[C@H](Cc2c[nH]cn2)NC(=O)[C@H]([C@@H](C)CC)NC(=O)[C@H](CC(=O)O)NC(=O)[C@@H](N)CSSC[C@@H](C(=O)N[C@@H](Cc2ccccc2)C(=O)N[C@@H](CCC(=O)O)C(=O)N[C@@H](CCCNC(=N)N)C(=O)N[C@@H](CC(C)C)C(=O)O)NC(=O)[C@H](CCC(=O)O)NC(=O)[C@H](Cc2c[nH]c3ccccc23)NC(=O)[C@H](CCC(=O)O)NC(=O)[C@H](Cc2c[nH]c3ccccc23)NC1=O` registered a dissociation constant Kd in data set [2] of 9.97 µM. The molecule further had an IC50 in data set [3] of 12 µM.
Take `CCCC[C@@H]1NC(=O)[C@H](C(C)C)NC(=O)[C@H](Cc2c[nH]cn2)NC(=O)[C@H]([C@@H](C)CC)NC(=O)[C@H](CC(=O)O)NC(=O)[C@@H](NC(=O)[C@H](CC(N)=O)NC(=O)[C@@H]2CCCN2C(=O)C(C)(C)NC(=O)[C@@H](N)C(C)C)CSSC[C@@H](C(=O)N[C@@H](Cc2ccccc2)C(=O)N[C@@H](CCC(=O)O)C(=O)N[C@@H](CCCNC(=N)N)C(=O)N[C@@H](CC(C)C)C(=O)O)NC(=O)[C@H](CCC(=O)O)NC(=O)[C@H](Cc2c[nH]c3ccccc23)NC(=O)[C@H](CCC(=O)O)NC(=O)[C@H](Cc2c[nH]c3ccccc23)NC1=O`: the Stability result in data set [1] is reported as “Stable”. Moreover, the Kd turned out to be 2.97 µM in data set [2] and 0.004 µM in data set [4]. In data set [3], this molecule came in with an IC50 of 10 µM.
`CCCC[C@@H]1NC(=O)[C@H](C(C)C)NC(=O)[C@H](Cc2c[nH]cn2)NC(=O)[C@H]([C@@H](C)CC)NC(=O)[C@H](CC(=O)O)NC(=O)[C@@H](NC(=O)[C@H](CC(N)=O)NC(=O)[C@@H](N)C(C)C)CSSC[C@@H](C(=O)N[C@@H](Cc2ccccc2)C(=O)N[C@@H](CCC(=O)O)C(=O)N[C@@H](CCCNC(=N)N)C(=O)N[C@@H](CC(C)C)C(=O)O)NC(=O)[C@H](CCC(=O)O)NC(=O)[C@H](Cc2c[nH]c3ccccc23)NC(=O)[C@H](CCC(=O)O)NC(=O)[C@H](Cc2c[nH]c3ccccc23)NC1=O` gave an equilibrium dissociation constant (Kd) in data set [2] of 1.94 µM. Besides, the IC50 in data set [3] worked out at 4 µM.
On to `CCCC[C@@H]1NC(=O)[C@H](C(C)C)NC(=O)[C@H](Cc2c[nH]cn2)NC(=O)[C@H]([C@@H](C)CC)NC(=O)[C@H](CC(=O)O)NC(=O)[C@@H](NC(=O)[C@H](CCCCN)NC(=O)[C@H](CCCCN)NC(=O)C(C)(C)NC(=O)[C@@H](N)CCCCN)CSSC[C@@H](C(=O)N[C@@H](Cc2ccccc2)C(=O)N[C@@H](CCC(=O)O)C(=O)N[C@@H](CCCNC(=N)N)C(=O)N[C@@H](CC(C)C)C(=O)O)NC(=O)[C@H](CCC(=O)O)NC(=O)[C@H](Cc2c[nH]c3ccccc23)NC(=O)[C@H](CCC(=O)O)NC(=O)[C@H](Cc2c[nH]c3ccccc23)NC1=O`, for which the Stability result in data set [1] is reported as “Stable”. The figures for the dissociation constant (Kd) in data set [2] and in data set [4] were 0.54 µM and 3 µM, respectively. In data set [3], this molecule displayed an IC50 of 6 µM.
For `CCCC[C@@H]1NC(=O)[C@H](C(C)C)NC(=O)[C@H](Cc2c[nH]cn2)NC(=O)[C@H]([C@@H](C)CC)NC(=O)[C@H](CC(=O)O)NC(=O)[C@@H](NC(=O)[C@H](CC(N)=O)NC(=O)[C@@H]2CCCN2C(=O)[C@H](CCC(=O)O)NC(=O)[C@@H](N)C(C)C)CSSC[C@@H](C(=O)N[C@@H](Cc2ccccc2)C(=O)N[C@@H](CCC(=O)O)C(=O)N[C@@H](CCCNC(=N)N)C(=O)N[C@@H](CC(C)C)C(=O)O)NC(=O)[C@H](CCC(=O)O)NC(=O)[C@H](Cc2c[nH]c3ccccc23)NC(=O)C(C)(C)NC(=O)[C@H](Cc2c[nH]c3ccccc23)NC1=O` (H-VEPNCDIHV[Nle]W[Aib]WECFERL-OH; disulfide 5-15) the same measures were “Unstable”, 0.94 µM, 0.15 µM and 3.5 µM.

Usually Kd stands for the equilibrium constant for the complex coming apart. Read a high Kd as a looser complex. By IC50 is commonly meant the concentration that gives 50% inhibition. High values mean a need for much substance, low ones inhibition by little substance.
